Laboratory results taken from ChEMBL document CHEMBL2203265, “Discovery of tetrahydropyridopyrimidine phosphodiesterase 10A inhibitors for the treatment of schizophrenia” (Bioorg Med Chem Lett, 2012).
Converted amounts (≈) assume the structure as drawn. Values belong to the molecule of their own block, whether it stands above or below them. The source made the active and inactive calls. The rule behind the calls is not given here.

Columns and labels:
[1] = target: cAMP and cAMP-inhibited cGMP 3',5'-cyclic phosphodiesterase 10A (Homo sapiens, UniProt Q9Y233); assay: Inhibition of PDE10A
cAMP and cAMP-inhibited cGMP 3',5'-cyclic phosphodiesterase 10A, sequence (Q9Y233 whole entry): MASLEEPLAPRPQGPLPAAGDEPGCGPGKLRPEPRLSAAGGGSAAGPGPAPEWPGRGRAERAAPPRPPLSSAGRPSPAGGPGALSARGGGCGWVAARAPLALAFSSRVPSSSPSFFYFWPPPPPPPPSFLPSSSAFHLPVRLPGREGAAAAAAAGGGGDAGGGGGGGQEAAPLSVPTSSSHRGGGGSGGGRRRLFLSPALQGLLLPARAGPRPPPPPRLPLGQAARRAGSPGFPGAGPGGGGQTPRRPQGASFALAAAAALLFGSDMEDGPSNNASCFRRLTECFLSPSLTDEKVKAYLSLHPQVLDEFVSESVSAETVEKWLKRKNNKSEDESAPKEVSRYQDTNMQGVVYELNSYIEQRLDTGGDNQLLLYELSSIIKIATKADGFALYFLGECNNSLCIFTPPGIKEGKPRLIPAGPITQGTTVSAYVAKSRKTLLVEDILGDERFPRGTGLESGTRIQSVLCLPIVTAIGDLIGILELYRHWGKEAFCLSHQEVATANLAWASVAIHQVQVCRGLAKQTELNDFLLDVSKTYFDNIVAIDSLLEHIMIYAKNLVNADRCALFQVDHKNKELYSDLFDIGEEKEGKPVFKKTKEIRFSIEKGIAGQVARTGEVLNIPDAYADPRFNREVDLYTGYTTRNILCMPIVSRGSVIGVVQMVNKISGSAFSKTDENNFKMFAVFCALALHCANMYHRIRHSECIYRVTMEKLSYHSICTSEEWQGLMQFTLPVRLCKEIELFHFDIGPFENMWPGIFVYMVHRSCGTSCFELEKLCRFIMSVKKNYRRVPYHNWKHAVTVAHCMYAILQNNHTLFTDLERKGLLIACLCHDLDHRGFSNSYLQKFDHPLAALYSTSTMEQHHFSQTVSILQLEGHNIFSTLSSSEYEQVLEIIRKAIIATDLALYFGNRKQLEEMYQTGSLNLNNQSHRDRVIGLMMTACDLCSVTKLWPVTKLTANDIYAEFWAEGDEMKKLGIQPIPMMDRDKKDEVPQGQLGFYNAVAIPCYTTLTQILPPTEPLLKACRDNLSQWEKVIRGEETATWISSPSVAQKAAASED

Homo sapiens [2] = species on record: Homo sapiens; assay: Selectivity ratio of Ki for human PDE2A to Ki for human PDE10A
Homo sapiens [3] = species on record: Homo sapiens; assay: Selectivity ratio of Ki for human PDE4A to Ki for human PDE10A
Homo sapiens [4] = species on record: Homo sapiens; assay: Selectivity ratio of Ki for human PDE9A to Ki for human PDE10A
Rattus norvegicus [5] = assay: Antipsychotic activity in rat assessed as increase in cognitive function at 1 mg/kg, po by NOR assay; assay type: functional, organism-based; design: dose 1 mg/kg
[6] = Plasma concentration in rat at 3 mg/kg, po at 2 hrs; assay type: ADME, organism-based; design: dose 3 mg/kg, route oral
How it was run: (§1)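 Plasma drug concentration is sampled 2 h after oral dosing in the rat hyperlocomotion study.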

[7] = Solubility of the compound at pH 7; assay type: physicochemical; conditions: buffer
Rattus norvegicus [8] = assay: Toxicity in rat assessed as decrease in weight gain up to 10 mg/kg, po administered for 7 days relative to vehicle-treated control; assay type: organism-based; design: dose 10 mg/kg, route oral; conditions: in vivo, 168 h
How it was run: (§2)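 Rats are dosed orally for 7 days, with olanzapine at 4 mg/kg as the comparator. Weight gain, body fat, and lean body mass are measured against vehicle, n = 12/group.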

[9] = Time-dependent inhibition of cytochrome P450; assay type: ADME
Rattus norvegicus [10] = assay: Antipsychotic activity in po dosed rat assessed as inhibition of MK801-induced hyperlocomotion; assay type: functional, organism-based
How it was run: (§3)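 Oral dosing in rats challenged with the psychostimulant MK-801. Locomotor activity is scored against vehicle-only animals and against animals given MK-801 alone.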

Homo sapiens [11] = species on record: Homo sapiens; assay: Selectivity ratio of Ki for human PDE8A to Ki for human PDE10A
[12] = Reversible inhibition of cytochrome P450; assay type: ADME
Homo sapiens [13] = species on record: Homo sapiens; assay: Selectivity ratio of Ki for human PDE7A to Ki for human PDE10A
Rattus norvegicus [14] = assay: Antipsychotic activity in rat assessed as inhibition of MK801-induced hyperlocomotion at 3 mg/kg, po; assay type: functional, organism-based; design: dose 3 mg/kg; how it was run: as §3
[15] = target: T1, Nuclear receptor subfamily 1 group I member 2 (Homo sapiens, UniProt O75469); assay: Activation of PXR
T1 sequence (O75469 whole entry): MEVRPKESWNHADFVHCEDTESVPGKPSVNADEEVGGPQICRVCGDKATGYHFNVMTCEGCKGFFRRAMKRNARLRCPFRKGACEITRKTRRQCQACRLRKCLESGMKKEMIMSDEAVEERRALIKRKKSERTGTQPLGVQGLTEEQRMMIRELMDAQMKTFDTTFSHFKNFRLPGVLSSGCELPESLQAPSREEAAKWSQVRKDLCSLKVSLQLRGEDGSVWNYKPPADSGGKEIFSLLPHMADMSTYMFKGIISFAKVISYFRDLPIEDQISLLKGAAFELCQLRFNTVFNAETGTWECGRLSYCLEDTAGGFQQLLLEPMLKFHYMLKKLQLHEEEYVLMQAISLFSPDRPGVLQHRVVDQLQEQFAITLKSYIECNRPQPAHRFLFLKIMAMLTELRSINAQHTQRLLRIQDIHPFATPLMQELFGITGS

Salmonella typhimurium = assay: Mutagenicity against Salmonella typhimurium up to 5000 ug/plate by Ames test; assay type: toxicity, organism-based; conditions: salmonella enterica subsp. enterica serovar typhimurium
[16] = Clearance in monkey; assay type: ADME, organism-based, Macaca mulatta; conditions: rhesus monkey, in vivo
Rattus norvegicus [17] = assay: Inhibition of PDE10A in po dosed rat assessed as increase in striatal cGMP level after 2 hrs relative to vehicle-treated control; assay type: functional, organism-based
How it was run: (§4)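 Rats given the compound orally. Striatal cGMP is measured 2 h after dosing and expressed relative to vehicle-injected controls.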

Homo sapiens [18] = species on record: Homo sapiens; assay: Selectivity ratio of Ki for human PDE5A to Ki for human PDE10A
Homo sapiens [19] = species on record: Homo sapiens; assay: Selectivity ratio of Ki for human PDE11A to Ki for human PDE10A
Canis familiaris = assay: Cardiotoxicity in dog assessed as QTc prolongation at 13,29 and 42 mg/kg, iv administered sequentially at 30 mins periods; assay type: toxicity, organism-based, Canis lupus familiaris; design: dose 42 mg/kg, route intravenous; conditions: in vivo, 0.5 h
[20] = Clearance in rat; assay type: ADME, organism-based; conditions: in vivo
Rattus norvegicus [21] = assay: Toxicity in rat assessed as induction of catalepsy up to 50 mg/kg, po; assay type: organism-based; design: dose 50 mg/kg, route oral; conditions: in vivo
How it was run: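 Catalepsy in rats is scored by fore-limb retraction (paw test) after oral administration, with haloperidol at 1.5 mg/kg as the control.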

Homo sapiens [22] = species on record: Homo sapiens; assay: Selectivity ratio of Ki for human PDE3A to Ki for human PDE10A
Rattus norvegicus [23] = assay: Inhibition of PDE10A in rat assessed as increase in striatal cGMP level at 30 mg/kg, po after 2 hrs relative to vehicle-treated control; assay type: functional; design: scale not given: the % may be the effect or the level left; how it was run: as §4
Rattus norvegicus [24] = assay: Toxicity in rat assessed as decrease in total body fat up to 10 mg/kg, po administered for 7 days relative to vehicle-treated control; assay type: organism-based; design: dose 10 mg/kg, route oral; conditions: in vivo, 168 h; how it was run: as §2
Homo sapiens [25] = species on record: Homo sapiens; assay: Selectivity ratio of Ki for human PDE1A to Ki for human PDE10A
Rattus norvegicus [26] = species on record: Rattus norvegicus; assay: Antipsychotic activity in rat by conditioned avoidance response assay; assay type: functional, organism-based
Rattus norvegicus [27] = assay: Toxicity in rat assessed as increase in prolactin level up to 50 mg/kg, po; assay type: organism-based; design: dose 50 mg/kg, route oral; conditions: in vivo
How it was run: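 Circulating prolactin is measured in rats after oral administration, with haloperidol at 1.5 mg/kg as the control.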

[28] = Clearance in dog; assay type: ADME, organism-based, Canis lupus familiaris; conditions: in vivo
Homo sapiens [29] = species on record: Homo sapiens; assay: Selectivity ratio of Ki for human PDE6A to Ki for human PDE10A
Rattus norvegicus [30] = assay: Toxicity in rat assessed as decrease in lean body mass up to 10 mg/kg, po administered for 7 days relative to vehicle-treated control; assay type: organism-based; design: dose 10 mg/kg, route oral; conditions: in vivo, 168 h; how it was run: as §2
Rattus norvegicus [31] = assay: Antipsychotic activity in rat assessed as inhibition of MK801-induced hyperlocomotion at 4.5 mg/kg, po; assay type: functional, organism-based; design: dose 4.5 mg/kg; how it was run: as §3
[32] = Plasma concentration in rat at 4.5 mg/kg, po at 2 hrs; assay type: ADME, organism-based; design: dose 4.5 mg/kg, route oral; how it was run: as §1

SMILES: Cc1ccncc1NC(=O)N1CCc2nc(-c3ccc(Cl)nc3)nc(OC(C)C)c2C1
Ki [1]: 0.6 nM

SMILES: COCCOc1nc(-c2ccc(Cl)nc2)nc2c1CN(C(=O)c1ncn3ccccc13)CC2 [THPP-1]
Ratio Ki (Homo sapiens [2]): > 1000
Ratio Ki (Homo sapiens [3]): > 1000
Ratio Ki (Homo sapiens [4]): > 1000
Activity (Rattus norvegicus [5]): Active
concentration at 2 h [6]: 730 nM
solubility [7]: 20 µM (≈ 9.3 µg/mL)
Activity (Rattus norvegicus [8]): Non-toxic
inhibition (INH) [9]: Not Active
inhibition (Rattus norvegicus [10]): Dose-dependent effect
Ratio Ki (Homo sapiens [11]): > 1000
inhibition (INH) [12]: Not Active
Ratio Ki (Homo sapiens [13]): > 1000
Activity (Rattus norvegicus [14]): Active
Activity [15]: Not Active
Activity (Salmonella typhimurium): Non-toxic
clearance [16]: 7.7 mL/min/kg
inhibition (Rattus norvegicus [17]): Dose-dependent effect
Ratio Ki (Homo sapiens [18]): 116
Ratio Ki (Homo sapiens [19]): 300
Activity (Canis familiaris): Non-toxic
clearance [20]: 6 mL/min/kg
Activity (Rattus norvegicus [21]): Non-toxic
Ratio Ki (Homo sapiens [22]): > 1000
Activity (Rattus norvegicus [23]): >150%
Activity (Rattus norvegicus [24]): Non-toxic
Ratio Ki (Homo sapiens [25]): > 1000
Activity (Rattus norvegicus [26]): Dose-dependent effect
Activity (Rattus norvegicus [27]): Non-toxic
clearance [28]: 3.8 mL/min/kg
Ratio Ki (Homo sapiens [29]): 44
Activity (Rattus norvegicus [30]): Non-toxic

SMILES: CN(CCc1ccccn1)c1nc(-c2cccnc2)nc2c1CN(C(=O)Nc1ccccc1)CC2
solubility [7]: > 75 µM
Ki [1]: 121 nM

SMILES: Cc1nc2c(c(N(C)CCc3ccccn3)n1)CN(C(=O)Nc1ccccc1)CC2
Ki [1]: 4340 nM

SMILES: Cc1ccncc1NC(=O)N1CCc2nc(-c3ccc(F)nc3)nc(OC(C)C)c2C1
Ki [1]: 3 nM

SMILES: CN(C)c1nc2c(c(N(C)CCc3ccccn3)n1)CN(C(=O)Nc1ccccc1)CC2
Ki [1]: 512 nM

SMILES: COc1nc(-c2cccnc2)nc2c1CN(C(=O)Nc1ccccc1)CC2
solubility [7]: > 75 µM
Ki [1]: 93 nM

Continued, in another order:

Ki [1]: 247 nM
SMILES: Cc1ccncc1NC(=O)N1CCc2nc(-c3ccc(C(F)(F)F)nc3)nc(OC(C)C)c2C1

solubility [7]: > 75 µM
Ki [1]: 522 nM
SMILES: CN(CCc1ccccn1)c1nc(-c2ccncc2)nc2c1CN(C(=O)c1ccc(Cl)cc1)CC2

solubility [7]: < 10 µM
Ki [1]: 991 nM
SMILES: CN(CCc1ccccn1)c1nc(-c2cccc(Br)c2)nc2c1CN(C(=O)Nc1ccccc1)CC2

solubility [7]: > 75 µM
Ki [1]: 7.9 nM
SMILES: Cc1ccncc1NC(=O)N1CCc2nc(-c3cccnc3)nc(OC(C)C)c2C1

concentration at 2 h [32]: 3000 nM
solubility [7]: 69 µM
clearance [20]: 2.4 mL/min/kg
clearance [28]: 0.94 mL/min/kg
SMILES: CC(C)Oc1nc(-c2ccc(Cl)nc2)nc2c1CN(C(=O)c1cn(C)cn1)CC2.Cl
inhibition (Rattus norvegicus [31]): Active
inhibition (Rattus norvegicus [10]): Dose-dependent effect

solubility [7]: > 75 µM
Ki [1]: 843 nM
SMILES: CN(CCc1ccccn1)c1nc(-c2ccncc2)nc2c1CN(S(C)(=O)=O)CC2

solubility [7]: > 75 µM
Ki [1]: 122 nM
SMILES: COc1ccc(NC(=O)N2CCc3nc(-c4ccncc4)nc(N(C)CCc4ccccn4)c3C2)cc1

solubility [7]: > 75 µM
Ki [1]: 868 nM
SMILES: CC(C)CC(=O)N1CCc2nc(-c3ccncc3)nc(N(C)CCc3ccccn3)c2C1

solubility [7]: > 75 µM
Ki [1]: 135 nM
SMILES: COCCOc1nc(-c2ccncc2)nc2c1CN(C(=O)Nc1ccccc1)CC2
